# Measurements published in publication PMC10751876 (Current research in chemical biology, 2023).
# Columns and labels:
# hBRD4 [1] = target: T1, hBRD4 (Homo sapiens, UniProt O60885); experiment: SPR binding to hBRD4; settings: for Rmax: hBRD4, SPR fit, (locked) = as printed
# TbBdf2 [2] = target: T2, TbBdf2 (Trypanosoma brucei brucei, UniProt Q38AM1); experiment: SPR binding to TbBdf2; parameters: species or system T. brucei; settings: for Rmax: SPR fit, (locked) = as printed; for Kd: read-out: SPR KD, duplicate, standard error
# T2 sequence (Q38AM1 9-123): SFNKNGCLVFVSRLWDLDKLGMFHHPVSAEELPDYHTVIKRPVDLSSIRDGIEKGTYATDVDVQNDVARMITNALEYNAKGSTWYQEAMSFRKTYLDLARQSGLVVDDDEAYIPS
# Method in brief: (§1)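 Purified His6-tagged bromodomain protein was labelled with DBCO-PEG4-NHS ester (3-fold molar excess, 2 h, room temperature), quenched with ethanolamine, and coupled to an azide chip at pH 4.0 (~6000 RU). Run in duplicate, standard error.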
# TbBdf3 [3] = target: T3, TbBdf3 (Trypanosoma brucei brucei, UniProt Q383S2); experiment: SPR binding to TbBdf3; parameters: species or system T. brucei; settings: for Rmax: TbBdf3, SPR fit, (locked) = as printed
# T3 sequence (Q383S2 1-221): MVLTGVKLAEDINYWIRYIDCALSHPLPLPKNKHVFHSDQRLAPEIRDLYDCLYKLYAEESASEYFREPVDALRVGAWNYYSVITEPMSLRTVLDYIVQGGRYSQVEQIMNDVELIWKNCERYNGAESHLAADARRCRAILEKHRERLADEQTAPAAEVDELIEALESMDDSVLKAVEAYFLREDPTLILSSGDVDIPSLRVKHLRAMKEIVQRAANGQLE
# Method in brief: as §1
# hBRD4 [4] = target: T1, hBRD4; experiment: ITC binding to hBRD4
# TbBdf2 [5] = target: T2, TbBdf2; experiment: ITC binding to TbBdf2; parameters: species or system T. brucei; settings: 15 °C; n set to 1.0; single experiment, error of the fit
# Method in brief: (§2)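 ITC at 15 °C. His6-tagged bromodomain protein was dialysed against 20 mM HEPES pH 7.5, 150 mM NaCl, 0.5 mM TCEP, 1% DMSO. Typically 2.0 mM protein was injected in 2–3 μL increments into 200 μM ligand in the cell. Baseline-corrected isotherms were fitted. Each titration was run at least twice; reported values come from single experiments with fit error.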
# TbBdf3 [6] = target: T3, TbBdf3; experiment: ITC binding to TbBdf3; parameters: species or system T. brucei
# Method in brief: as §2
# [7] = tested on: EP1/GFP reporter parasites; experiment: EP1/GFP reporter flow cytometry in bloodstream parasites; assay type: cell-based, T. brucei; settings: for EP1/GFP mean fluorescence intensity: 3 days
# Method in brief: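 Bloodstream Lister 427 L224 T. brucei (VSG3/BES7-NeoR, VSG2/BES1-PuroR) carrying an EP1/GFP reporter construct, grown in HMI-9 at 37 °C, 5% CO2. Parasites were treated 2 or 3 days, with DMSO as vehicle control. GFP mean fluorescence intensity was read by flow cytometry. Three biological replicates, SD shown; two-tailed unpaired t-test against DMSO.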
# [8] = tested on: bloodstream T. brucei parasites; experiment: Growth inhibition of bloodstream parasites; assay type: cell-based; settings: Trypanosoma brucei, 48 h, read-out: GEC50 growth inhibition
# Method in brief: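 Lister 427 L224 bloodstream parasites were plated at 10,000 cells/ml in HMI-9 across a compound concentration series and grown 48 h at 37 °C, 5% CO2. Cells were then stained with 5 μM Sytox Orange for 15 min at 37 °C and counted by fixed-volume flow cytometry in a live/Sytox-negative gate. Dose-response metrics came from growth-rate-inhibition analysis (GRMetric).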
# T. brucei parasites = experiment: Percent of live cells by forward and side scatter gating; assay type: cell-based; settings: flow cytometry live gate
# Method in brief: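 Lister 427 L224 bloodstream parasites were cultured in HMI-9 at 37 °C, 5% CO2 and treated 48 h or 72 h at set concentrations, with DMSO controls. Viability is the percentage of cells falling in a live gate set on forward and side scatter by flow cytometry.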
# [9] = tested on: bloodstream T. brucei parasites (procyclin protein); experiment: Procyclin surface protein expression, anti-EP1 flow cytometry; assay type: cell-based; settings: negative control, 3 days
# [10] = Solubility at ITC ligand concentration; assay type: physicochemical; settings: at 200 μM, ITC assay
Kd (hBRD4 [1]) [µM],Rmax (hBRD4 [1]),Rmax (TbBdf2 [2]),Kd (TbBdf2 [2]) [µM],Kd (TbBdf3 [3]) [µM],SPR binding to TbBdf3 (TbBdf3 [3]),Rmax (TbBdf3 [3]),Kd (hBRD4 [4]) [µM],"TbBdf2, ITC KD (TbBdf2 [5])",Kd (TbBdf3 [6]) [µM],solubility [10],"hBRD4, ITC KD (hBRD4 [4]; 15 °C, n set to 1.0, single experiment, error of the fit)",SMILES,EP1/GFP mean fluorescence intensity ([7]; 5 μM),EC50 [8] [µM],percentage of live cells compared to DMSO controls (T. brucei parasites),fold change in EP1/GFP mean fluorescence intensity compared to DMSO ([7]; 20 μM) [fold],procyclin surface expression [9],EP1/GFP mean fluorescence intensity ([7]; 20 μM)
0.29 ± 0.17,135 ± 27 RU,85 ± 35 RU,45 ± 31,30 ± 21,weak binding,143 ± 51 RU,0.68 ± 0.15,No binding,87 ± 21,–,–,"COc1cc2c(N[C@H](C)c3ccccn3)c(C(=O)NCCCCCCN)cnc2cc1-c1c(C)noc1C [AP-08-188, N-(6-Aminohexyl)-7-(3,5-dimethylisoxazol-4-yl)-6-methoxy-4-((R)-1-(pyridin-2-yl)ethylamino)quinoline-3-carboxamide]",highest,1.74 ± 0.044,significantly lower,–,–,–
–,–,–,–,–,–,–,–,–,–,–,–,"NCCCCCCNC(=O)c1ccccc1.O=C(O)C(F)(F)F [AP-08-190, N-(6-aminohexyl)benzamide 2,2,2-trifluoroacetate]",–,–,–,1.2,Neither DMSO nor the control compound AP-08-190 increased procyclin surface expression,–
6.1 ± 3.6,14.2 ± 1.8 RU,27.1 ± 1.2 RU,1.68 ± 0.34,1.43 ± 0.32,–,36.9 ± 1.9 RU,–,–,–,insolubility,–,"COc1cc2c(cc1-c1ccc(C(=O)NCCCCCCCCNC(=O)OC(C)(C)C)cc1)ncc1[nH]c(=O)n([C@H](C)c3ccccn3)c12 [AP-09-008, (R)-tert-Butyl 8-(4-(8-methoxy-2-oxo-1-(1-(pyridin-2-yl)ethyl)-2,3-dihydro-1H-imidazo[4,5-c]quinolin-7-yl)benzamido)octylcarbamate]",strong increase,1.27 ± 0.046,significantly lower,–,–,–
60 ± 26,200 (locked) RU,200 (locked) RU,44 ± 31,56 ± 31,–,200 (locked) RU,–,–,22 ± 11,–,No binding,"COCCOCCOCCOC(=O)c1ccc(-c2cc3ncc4[nH]c(=O)n([C@H](C)c5ccccn5)c4c3cc2OC)cc1 [AP-09-191, (R)-2-(2-(2-Methoxyethoxy)ethoxy)ethyl 4-(8-methoxy-2-oxo-1-(1-(pyridin-2-yl)ethyl)-2,3-dihydro-1H-imidazo[4,5-c]quinolin-7-yl)benzoate]",–,–,–,–,–,increased mean fluorescence intensity of GFP
